Compounds with a hit are over-represented: about 2.9% of the library has one in this group of screens.
CDK5 inh: inhibitors of human CDK5/p35 kinase, primary screen, biochemical, single concentration; Recombinant CDK5/p35, ADP-Glo luminescence, 60 min; 0.01% of 330,000 active; inhibition, % at 10 µM; Cyclin-dependent kinase 5 (Homo sapiens) + Cyclin-dependent kinase 5 activator 1 (Homo …;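 active means highest replicate inhibition of at least 50% and at least 75% of replicates reaching 50%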;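 further: plate controls were DMSO neutral control for no effect and GW8510 at 10 µM for full effect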
Target sequence (Q00535 whole entry, looked up): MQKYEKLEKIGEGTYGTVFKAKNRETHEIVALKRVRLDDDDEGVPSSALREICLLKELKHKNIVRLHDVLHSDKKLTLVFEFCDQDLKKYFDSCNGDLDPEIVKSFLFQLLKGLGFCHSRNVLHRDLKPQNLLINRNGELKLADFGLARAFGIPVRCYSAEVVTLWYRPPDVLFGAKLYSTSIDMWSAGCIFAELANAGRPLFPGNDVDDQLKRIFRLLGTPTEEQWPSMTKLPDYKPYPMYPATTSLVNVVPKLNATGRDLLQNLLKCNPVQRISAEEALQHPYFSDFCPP
Target sequence (Q15078 whole entry, looked up): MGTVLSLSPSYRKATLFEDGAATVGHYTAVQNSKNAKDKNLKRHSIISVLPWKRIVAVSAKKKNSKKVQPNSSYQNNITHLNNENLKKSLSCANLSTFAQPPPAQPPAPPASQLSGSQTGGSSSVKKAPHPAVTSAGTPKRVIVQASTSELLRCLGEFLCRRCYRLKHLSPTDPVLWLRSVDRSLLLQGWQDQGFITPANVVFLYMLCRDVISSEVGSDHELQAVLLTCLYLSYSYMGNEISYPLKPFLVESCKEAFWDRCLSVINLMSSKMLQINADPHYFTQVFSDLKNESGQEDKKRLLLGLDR
Cneo AK release: Cryptococcus neoformans cell lysis inducers, primary screen, AK release luminescence, single concentration; C. neoformans lysis, adenylate kinase release luminescence, 4 h; normalised: neutral wells 0, clomiphene wells 100; lysis activity, % at 15 µM; 0.2% of 360,000 active;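 active means mean lysis activity across replicates of at least 80%, whatever share of replicates individually reach that level; inactive means mean lysis activity below 80%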
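Material – Cryptococcus neoformans yeast cells · Quantity – 5 × 10^6 yeast cells/mL · Buffer or medium – YPD medium · Compound – single dose · Timing – 4 h static compound exposure, 37 °C, read 1 h post-reagent · Signal – adenylate kinase release luminescence · Read-out basis – lysis from increased AK signal · Benchmarks – Clomiphene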
PAX8 reporter: inhibitors of PAX8-driven TPO luciferase reporter, primary screen, RMG-I cells, single concentration | 1.2% of 360,000 active | SteadyGlo, 24 h | inhibition, % at 12.6 µM;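 active means mean replicate inhibition at least 60% with every replicate also reaching 60%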;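 further: luciferase light reporting Pax8 driven TPO promoter activity; plate controls were median of neutral control wells for no effect and mitoxantrone controls for full effect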
HIV Env fusion: inhibitors of HIV-1 Env-driven cell-cell fusion, primary screen, HeLa-JRFL effector, CEM21 target cells, luciferase. inhibition, % at 12.3 µM. 1.1% of 360,000 active. AID 651610, 2012;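 active means mean replicate inhibition score of at least 50 and every replicate individually at or above 50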;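 further: 0% = plate neutral controls and 100% = maraviroc near 300 nM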
GSIS activator: GLuc luminescence reporter in INS-1E cells, primary screen for activators of glucose-dependent secretion of insulin; INS-1E GLuc reporter insulin secretion, 2-3 h; activation, % at 16.6 µM; 0.61% of 370,000 active;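 active means lowest replicate activation of at least 40%, so every replicate reaches that level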;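 further: 0% = median of neutral control wells and 100% = median of IBMX positive control wells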
dFosB act: activators of delta FosB homodimer, primary screen, biochemical, fluorescence polarization, TAMRA-CDK5 oligo, single point | Protein FosB (Mus musculus), P13346 | purified delta FosB; percent of positive-control signal above neutral wells | activation, % at 25 µM | 0.99% of 340,000 active | AID 493131, 2011;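 active means mean activation above about 17%, with every replicate also reaching it, limit read from the data, passing the limit was not always enough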
* = called active by the depositor; ? = inconclusive; nt = no result shown; [ ] = remark or other dose.

SMILES	CDK5 inh	Cneo AK release	PAX8 reporter	HIV Env fusion	GSIS activator	dFosB act
O=C(Nc1cccc(Cl)c1)N[C@H]1CC[C@@H](CCNC(=O)C2CC2)O[C@@H]1CO	nt	-1	-2	4[16.7 µM]	5	nt
Cc1ccc(S(=O)(=O)Nc2ccc3c(c2)CC(=O)N([C@H](C)CO)C[C@H](C)[C@@H](CN(C)Cc2ccc(Oc4ccccc4)cc2)O3)cc1	nt	2	27	42[16.7 µM]	1	nt
C[C@H]1CN([C@@H](C)CO)S(=O)(=O)c2ccc(C#Cc3ccc(F)cc3)cc2O[C@@H]1CN(C)C(=O)NC1CCCC1	nt	0	nt	43[16.7 µM]	-6	nt
C[C@H](CO)N1C[C@H](C)[C@@H](CN(C)C(=O)Cc2ccccn2)Oc2cc(C#C[C@@H](C)O)ccc2S1(=O)=O	nt	4	nt	-6[16.7 µM]	41*	nt
CCCNC(=O)[C@@H]1[C@@H](CO)[C@@H]2Cn3c(ccc(C4=CCCC4)c3=O)[C@@H]2N1Cc1ccccc1	nt	0	29	nt	-6	nt
CC(C)c1ccc2oc(=O)cc(CN3CCCCC3)c2c1	1	6	-9	9	44*	-10
CCCNC(=O)N1C[C@@H]2[C@H](c3ccccc31)[C@H](CO)N2Cc1ccc(OC)cc1	nt	101*	-8	nt	-12	nt
c1ccc(CNc2ncnc3sccc23)cc1	nt	3	12	21	-40	-2
COc1ccc(Cl)cc1C(=O)Nc1cccc(-c2ccc3nncn3n2)c1	0	nt	-14	3	43*	-27
CC[C@@]12C(=O)N(c3ccc(C)cc3)C(=O)N1[C@H](c1ccc(OC)cc1)[C@@H]1C(=O)N(C(C)(C)C)C(=O)[C@@H]12	2	0	-5	80*	-12	2
CCC(/C=C1\Sc2ccc(OC)cc2N1CC)=C\c1sc2ccc(OC)cc2[n+]1CCCS(=O)(=O)[O-]	4	-4	15	-5	0	134*
O=C1COc2ccc(-c3csc(=Nc4ccc(OC(F)F)cc4)n3CC3CCCO3)cc2N1 (configuration not stated)	0	0	17	92*	nt	-11
COCCn1c(SCC(=O)NC(=O)NC(C)(C)C)nc2ccccc21	-2	0	nt	123*	-17	-12
CCCN(CC(=O)Nc1ccccc1C)C(=O)COc1c(C)cccc1C	1	2	-5	-24	-16	-1
C/C=C/c1ccc2c(c1)O[C@H](CN(C)C(=O)c1ccncc1)[C@@H](C)CN([C@@H](C)CO)S2(=O)=O	nt	1	3	-13[16.7 µM]	1	nt
Cc1ccc(S(=O)(=O)N(C)C[C@H]2Oc3ccc(NS(=O)(=O)c4ccc(F)cc4)cc3CC(=O)N([C@H](C)CO)C[C@@H]2C)cc1	nt	-3	-5	15[16.7 µM]	-10	nt
O=C(CCN1CCN(c2ccccc2)CC1)c1ccc(Cl)cc1	1	-2	12	-2	11	3
COc1ccc(NC(=O)N2C[C@@H](O)COC[C@H]3O[C@H](CC(=O)N4CCOCC4)CC[C@@H]32)cc1	nt	-4	-4	nt	8	nt
COc1ccccc1/C=N/NC(=O)c1ccc(-c2ccccc2)cc1	-2	nt	-21	-25	20	?
CC1(C)C(C=C(Cl)Cl)C1C(=O)Nc1ccc([N+](=O)[O-])cc1 (configuration not stated)	nt	nt	99*	11	-36	nt
COc1ccc(CN(C)C[C@@H]2Oc3c(NC(=O)NC(C)C)cccc3C(=O)N([C@H](C)CO)C[C@@H]2C)cc1	nt	56	0	nt	4	nt
O=C(NCc1ccccc1)[C@@H]1CCCN1C(=O)[C@@H]1CCCN1C(=O)c1cccc2ccccc12	nt	nt	0	75*	-11	nt
Nc1nc(SCC(=O)NCC2CCCO2)[nH]c(=O)c1NC(=O)c1ccc(F)c(F)c1 (configuration not stated)	-5	-2	1	6	2	0
CCOC(=O)c1cc(-c2ccncc2)nc2c1c(C)nn2-c1ccccn1	1	2	-4	-58	66*	-89
C[C@@H]1CCCCO[C@@H](CN(C)Cc2ccc(C(F)(F)F)cc2)[C@@H](C)CN([C@@H](C)CO)C(=O)c2cc(NC(=O)CCC(F)(F)F)ccc2O1	nt	-5	72*	10[16.7 µM]	-13	nt
SMILES	CDK5 inh	Cneo AK release	PAX8 reporter	HIV Env fusion	GSIS activator	dFosB act
COc1ccc(S(=O)(=O)Nc2ccc3c(c2)C(=O)N([C@H](C)CO)C[C@H](C)[C@@H](CN(C)CC2CC2)OCCCC[C@@H](C)O3)cc1	nt	0	2	0[16.7 µM]	9	nt
O=C(C1CCCC1)N1CC[C@@H]2[C@H]1c1cc(-c3cccc(F)c3)ccc1N[C@@H]2CO	nt	nt	nt	nt	-45	nt
COc1ccc(NC(=O)N(C)C[C@@H]2OCCCC[C@H](C)Oc3ccc(NS(=O)(=O)c4ccc(Cl)cc4)cc3C(=O)N([C@H](C)CO)C[C@H]2C)cc1	nt	0	3	-14[16.7 µM]	-18	nt
CC(C)NC(=O)N(C)C[C@@H]1OCCCC[C@@H](C)Oc2ccc(NC(=O)Nc3ccc(C(F)(F)F)cc3)cc2C(=O)N([C@@H](C)CO)C[C@@H]1C	nt	46	3	18[16.7 µM]	21	nt
CCC(=O)Nc1ccc2c(c1)C(=O)N(C)[C@@H]1CC[C@@H](CC(=O)N[C@H](C)c3ccccc3)O[C@@H]1CO2	nt	75	-12	7[16.7 µM]	-2	nt
Cn1nnnc1Sc1ccc([N+](=O)[O-])cc1Cl	1	nt	11	-18	18	6
CN(C)C(=O)[C@@H]1[C@@H](CO)[C@@H]2Cn3c(ccc(-c4cccc(F)c4)c3=O)[C@H]1N2Cc1ccccc1	nt	2	nt	-14[16.7 µM]	-11	nt
COc1ccc(N(CC(=O)NCCSCc2ccc(Cl)cc2)S(C)(=O)=O)cc1Cl	0	-1	12	121*	-37	-9
CCCCCCCCN1C(=O)[C@H](CC(=O)NCCCCc2ccccc2)C[C@@]2(C(=O)OCC)CCCC=C12	nt	nt	15	69*	15	nt
CC(C)[C@@H](C)/C=C/[C@@H](C)[C@H]1CC[C@@H]2[C@]1(C)CCC1[C@]23C=C[C@]2(C[C@@H](O)CC[C@]12C)N(c1cnccn1)O3 (some centres not stated)	nt	nt	17	-14	nt	nt
O=C(O)c1cccc(N/N=C/c2cccc3ccccc23)c1	-1	0	-44	?	14	-9
O=C(NC(Nc1nc2ccc([N+](=O)[O-])cc2s1)(C(F)(F)F)C(F)(F)F)c1ccccc1Cl	-2	nt	101*	25	-34	-4
C[C@@H]1CCCCO[C@H](CN(C)C(=O)C2CCCCC2)[C@H](C)CN([C@@H](C)CO)C(=O)c2cc(NS(=O)(=O)c3ccc(Cl)cc3)ccc2O1	nt	-1	76*	8[16.7 µM]	-12	nt
